Here are results for eight molecules from ChEMBL document CHEMBL1123535, “Thiol addition to quinones: model reactions for the inactivation of thymidylate synthase by 5-p-benzoquinonyl-2'-deoxyuridine 5'-phosphate” (J Med Chem, 1986).

For orientation: Ki means the dissociation constant of the complex between target and ligand, obtained from inhibition or displacement.

Assay [1] deals with T1, Thymidylate synthase (Homo sapiens, UniProt P04818). As to the kind of experiment: The rate constant in 70% ethanol.
Target sequence in this assay (P04818 2-313 limits assumed): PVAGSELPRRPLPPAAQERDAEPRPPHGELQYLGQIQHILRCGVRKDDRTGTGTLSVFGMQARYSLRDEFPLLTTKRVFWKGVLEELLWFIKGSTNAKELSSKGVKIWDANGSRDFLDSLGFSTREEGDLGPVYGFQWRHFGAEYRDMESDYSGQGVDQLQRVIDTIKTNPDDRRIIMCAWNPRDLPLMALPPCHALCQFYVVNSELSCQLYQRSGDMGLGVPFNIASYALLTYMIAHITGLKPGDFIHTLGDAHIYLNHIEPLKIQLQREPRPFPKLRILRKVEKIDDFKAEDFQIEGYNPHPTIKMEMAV
Assay [2] has as its target T1, Thymidylate synthase. As to the kind of experiment: The rate constant in Acetonitrile and buffered aqueous acetonitrile solution, at 30 degrees C and pH 6.8.
Target sequence in this assay (P04818 2-313 limits assumed): as above
The target of assay [3] is T1, Thymidylate synthase. In words: Binding affinity against thymidylate synthase. In a few lines:
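Thymidylate synthase was inactivated at pH 6.8 and 30 °C, and time-dependent loss of activity was followed. Observed inactivation rate constants, including runs with substrate present (substrate protection), were fitted to 1/kobsd = [Ki[S]/(Km[I]) + Ki/kinact](1/[I]) + 1/kinact to give Ki and kinact. The second-order constant was taken as kinact/Ki.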
Target sequence in this assay (P04818 whole entry): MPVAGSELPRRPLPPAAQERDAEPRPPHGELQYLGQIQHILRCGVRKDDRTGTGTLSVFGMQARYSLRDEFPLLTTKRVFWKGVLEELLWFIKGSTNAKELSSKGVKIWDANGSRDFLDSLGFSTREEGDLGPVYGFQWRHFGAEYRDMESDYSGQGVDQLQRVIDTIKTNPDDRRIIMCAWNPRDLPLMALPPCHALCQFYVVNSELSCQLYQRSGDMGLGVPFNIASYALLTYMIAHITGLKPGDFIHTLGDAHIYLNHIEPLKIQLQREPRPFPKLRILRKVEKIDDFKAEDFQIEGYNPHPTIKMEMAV

The target of assay [4] is T1, Thymidylate synthase.
Target sequence in this assay (P04818 2-313 limits assumed): as the sequence (P04818 2-313 limits assumed) above
Assay [5] addresses T1, Thymidylate synthase. As to the kind of experiment: The rate constant in Acetonitrile and buffered aqueous acetonitrile solution, at 30 degrees Celsius and pH 8.1.
Target sequence in this assay (P04818 2-313 limits assumed): as above
The target in assay [6] is T1, Thymidylate synthase. In words: The rate constant in 75% aqueous Acetonitrile […] as reagent.
Target sequence in this assay (P04818 2-313 limits assumed): as above
Assay [7] concerns the target T1, Thymidylate synthase. As to the kind of experiment: The rate constant in 75% aqueous Acetonotrileas methyl mercaptoacetate as reagent.
Target sequence in this assay (P04818 2-313 limits assumed): as above
The target in assay [8] is T1, Thymidylate synthase. In words: The rate constant in Acetonitrile and buffered aqueous acetonitrile solution, at 25 degrees Celsius and pH 7.4.
Assay [9] concerns the target T1, Thymidylate synthase. As to the kind of experiment: The rate constant with methyl mercaptoacetate in Acetonitrile and buffered aqueous acetonitrile solution at concentration of 0.012 M. The method, boiled down: (§1)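 Quinone nucleoside reacted with excess methyl mercaptoacetate in deoxygenated acetonitrile at […]. Water content was varied by adding known amounts of water to acetonitrile dried over 3-Å sieves. Initial quinone was 7.4×10^-5 to 1.6×10^-4 M, and thiol was varied. Pseudo-first-order kobsd was measured, and k2 came from log kobsd = log k2 + n log[thiol].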

For assay [10], the target named is T1, Thymidylate synthase. As to the kind of experiment: The rate constant with methyl mercaptoacetate in Acetonitrile and buffered aqueous acetonitrile solution at concentration of 0.0077 M. The method, boiled down:
as §1

Assay [11] has as its target T1, Thymidylate synthase. As to the kind of experiment: The observed rate constant with methyl mercaptoacetate in Acetonitrile and buffered aqueous acetonitrile solution at 1.6 x 10e-4 M concentration of 0.012 M. In a few lines:
as §1

Assay [12] has as its target T1, Thymidylate synthase. As to the kind of experiment: The observed rate constant with methyl mercaptoacetate in Acetonitrile and buffered aqueous acetonitrile solution at 1.6 x 10e-4 M concentration of 0.0061 M. In a few lines: as §1
Assay [13] deals with T1, Thymidylate synthase. In words: The observed rate constant with methyl mercaptoacetate in Acetonitrile and buffered aqueous acetonitrile solution at 1.6 x 10e-4 M concentration of 0.0036 M. In a few lines: as §1
In assay [14] the target is T1, Thymidylate synthase. In words: The observed rate constant with methyl mercaptoacetate in Acetonitrile and buffered aqueous acetonitrile solution at 1.4 x 10e-4 M concentration of 0.0039. The method, boiled down: as §1
The target of assay [15] is T1, Thymidylate synthase. As to the kind of experiment: The rate constant with methyl mercaptoacetate in Acetonitrile and buffered aqueous acetonitrile solution at concentration of 0.00096 M. The method, boiled down:
as §1

In assay [16] the target is T1, Thymidylate synthase. In words: The observed rate constant with methyl mercaptoacetate in Acetonitrile and buffered aqueous acetonitrile solution at 7.4 x 10e-5 M concentration of 0.00098 M. The method, boiled down:
as §1

Assay [17] addresses T1, Thymidylate synthase. As to the kind of experiment: The observed rate constant with methyl mercaptoacetate in Acetonitrile and buffered aqueous acetonitrile solution at 1.6 x 10e-4 M concentration of 0.0026 M. In a few lines:
as §1

Assay [18] addresses T1, Thymidylate synthase. As to the kind of experiment: The observed rate constant with methyl mercaptoacetate in Acetonitrile and buffered aqueous acetonitrile solution at 1.6 x 10e-4 M concentration of 0.0015 M. In a few lines:
as §1

For assay [19], the target named is T1, Thymidylate synthase. In words: The observed rate constant with methyl mercaptoacetate in Acetonitrile and buffered aqueous acetonitrile solution at 9.7 x 10e-5 M concentration of 0.0029 M. In a few lines: as §1
For assay [20], the target named is T1, Thymidylate synthase. As to the kind of experiment: The observed rate constant with methyl mercaptoacetate in Acetonitrile and buffered aqueous acetonitrile solution at 7.4 x 10e-5 M concentration of 0.0039 M. The method, boiled down:
as §1

Assay [21] concerns the target T1, Thymidylate synthase. In words: The observed rate constant with methyl mercaptoacetate in Acetonitrile and buffered aqueous acetonitrile solution at 9.7 x 10e-5 M concentration of 0.0048 M. The method, boiled down: as §1
Assay [22] concerns the target T1, Thymidylate synthase. As to the kind of experiment: The observed rate constant with methyl mercaptoacetate in Acetonitrile and buffered aqueous acetonitrile solution at 1.4 x 10e-4 M concentration of 0.0077. The method, boiled down: as §1
Assay [23] deals with T1, Thymidylate synthase. In words: The observed rate constant with methyl mercaptoacetate in Acetonitrile and buffered aqueous acetonitrile solution at 7.4 x 10e-5 M concentration of 0.0019 M. In a few lines: as §1
For assay [24], the target named is T1, Thymidylate synthase. In words: The rate constant with methyl mercaptoacetate in Acetonitrile and buffered aqueous acetonitrile solution at concentration of 0.0039 M. The method, boiled down: as §1
For assay [25], the target named is T1, Thymidylate synthase. As to the kind of experiment: The observed rate constant with methyl mercaptoacetate in Acetonitrile and buffered aqueous acetonitrile solution at 9.7 x 10e-5 M concentration of 0.0096 M. In a few lines: as §1
In assay [26] the target is T1, Thymidylate synthase. In words: The observed rate constant with methyl mercaptoacetate in Acetonitrile and buffered aqueous acetonitrile solution at 1.4 x 10e-4 M concentration of 0.0020. The method, boiled down: as §1
The target in assay [27] is T1, Thymidylate synthase. As to the kind of experiment: The observed rate constant with methyl mercaptoacetate in Acetonitrile and buffered aqueous acetonitrile solution at 9.7 x 10e-5 M concentration of 0.00096 M. The method, boiled down: as §1

`CC1=CC(=O)c2ccccc2C1=O` showed a k2 at Thymidylate synthase [1] of 0.14 M⁻¹ s⁻¹.
On Thymidylate synthase [2], `O=c1ccn([C@H]2C[C@H](O)[C@@H](COP(=O)(O)O)O2)c(=O)[nH]1` came in with a k2 of over 760000 M⁻¹ s⁻¹.
In turn, `O=C1C=CC(=O)C(c2cn([C@H]3C[C@H](O)[C@@H](COP(=O)(O)O)O3)c(=O)[nH]c2=O)=C1` displayed a k2 on Thymidylate synthase [2] of 32000 M⁻¹ s⁻¹. For the same molecule, the Ki on Thymidylate synthase [3] worked out at 2000 nM. The same molecule registered a k cat at Thymidylate synthase [4] of 0.065 s⁻¹.
`C=CC(=O)OC`: the k2 at Thymidylate synthase [5] turned out to be 0.11 M⁻¹ s⁻¹.
With `O=C1C=CC(=O)C(c2cn([C@H]3C[C@H](O)[C@@H](CO)O3)c(=O)[nH]c2=O)=C1`, the k2 at Thymidylate synthase [6] was 5 M⁻¹ s⁻¹; on Thymidylate synthase [7], over 1000 M⁻¹ s⁻¹.
With `O=C1C=CC(=O)C(c2ccccc2)=C1`, on Thymidylate synthase [2], the k2 amounted to 2600 M⁻¹ s⁻¹.
As to `CC1C=CC(=O)O1` (centres undefined), the k2 on Thymidylate synthase [8] is 0.037 M⁻¹ s⁻¹.
Consider `CC(=O)OC[C@H]1O[C@@H](n2cc(C3=CC(=O)C=CC3=O)c(=O)[nH]c2=O)C[C@@H]1OC(C)=O`, for which the k2 worked out at 1.7 M⁻¹ s⁻¹ at Thymidylate synthase [9], 2.3 M⁻¹ s⁻¹ on Thymidylate synthase [10], 0.53 M⁻¹ s⁻¹ on Thymidylate synthase [15] and 4.7 M⁻¹ s⁻¹ on Thymidylate synthase [24]. For the same molecule, the k obs at Thymidylate synthase [11] was found to be 0.0197 s⁻¹; on Thymidylate synthase [12] it was 0.00952 s⁻¹; at Thymidylate synthase [13], 0.00518 s⁻¹; at Thymidylate synthase [14], 0.00969 s⁻¹; on Thymidylate synthase [16], 0.00384 s⁻¹; at Thymidylate synthase [17], 0.00334 s⁻¹. Further, the k obs at Thymidylate synthase [18] was 0.00184 s⁻¹; on Thymidylate synthase [19], 0.00154 s⁻¹; on Thymidylate synthase [20], 0.0184 s⁻¹; at Thymidylate synthase [21] it was 0.0025 s⁻¹; on Thymidylate synthase [22], 0.0167 s⁻¹; on Thymidylate synthase [23], 0.00919 s⁻¹. Further, the k obs on Thymidylate synthase [25] came out at 0.00501 s⁻¹; at Thymidylate synthase [26], 0.00434 s⁻¹; at Thymidylate synthase [27], 0.000434 s⁻¹.
